Assay results gathered from unrelated publications.
Target: Receptor tyrosine-protein kinase erbB-3 (ERBB3, Homo sapiens, UniProt P21860)
Concentration: 1 µM

| SMILES | assay | remaining binding [%] |
| --- | --- | --- |
| C=CC(=O)N1CCC(C(=O)NCC(=O)N2CCN(c3nc(-c4cnc(N)nc4C(F)F)nc(N4CCOCC4)n3)CC2)CC1 | binding, competition with immobilised ligand | 84 |
| CN(CCCC(F)(F)F)c1nccc(-c2cnn3ncccc23)n1 | binding | 100 |
| O=C(c1ccc(Nc2ncc(Cl)c(-c3cc4ccccc4s3)n2)cc1)N1CCC(N2CCCC2)CC1 | binding, competition with immobilised ligand | 81 |
| CC(C)(O)c1cncc(-c2nc3ccc(F)cc3n2C2CC2)c1 | cell-free assay, competition with immobilised ligand | 80 |
| O=C(c1ccc(Nc2nccc(-c3cc4ccccc4s3)n2)cc1)N1CCC(N2CCCC2)CC1 | binding, competition with immobilised ligand | 100 |
| CN(C)c1ncc(F)c(-c2cnn3ncccc23)n1 | binding | 100 |
| COc1ccc2c(O[C@@H]3C[C@H]4C(=O)N[C@]5(C(=O)O)CC5/C=C\CCCCC[C@H](NC(=O)OC5CCCC5)C(=O)N4C3)cc(-c3csc(NC(=O)C(C)C)n3)nc2c1C (stereo partly shown) | cell-free assay, competition with immobilised ligand | 88 |
| Cc1cnn2ncc(-c3ccnc(N(C)C)n3)c2c1 | binding | 100 |
| O=C(NCCCN1CCOCC1)c1ccc(Nc2nccc(-c3cc4ccccc4s3)n2)cc1 | binding, competition with immobilised ligand | 86 |
| CC(=O)N1CCC(c2ccc(C(=O)NC(=N)N)cc2C(F)(F)F)CC1 | cell-free assay, competition with immobilised ligand | 98 |
| COc1cnc(Nc2cccc(S(N)(=O)=O)c2)nc1N1CCN(c2ccccc2)CC1 | binding, competition with immobilised ligand | 88 |
| C[C@H](c1ccc(F)cc1)N(Cc1cccc(C(=O)O)c1)C(=O)c1cnc2ccccc2c1 | cell-free assay, competition with immobilised ligand | 68 |
| O=C(Nc1c[nH]nc1C(=O)NC1CCNCC1)c1cc(F)cc(F)c1 | binding, competition with immobilised ligand | 86 |
| COc1ccnn2ncc(-c3ccnc(N(C)C)n3)c12 | binding | 100 |
| Cc1c(C(=O)O)cc(-c2ccc(C3CCNCC3)cc2)c2ccc(-c3ccc(C(F)(F)F)cc3)cc12 | binding, competition with immobilised ligand | 86 |
| N[C@@H]1CCN(c2nccc(-c3cnn4ncccc34)n2)C1 | binding | 100 |
| CNC(=O)[C@@H]1CC[C@@H](n2c(-c3ccc4cnccc4c3)nc3ccc(C(=O)NCc4cccc(C(N)=O)c4)cc32)C1 | binding, competition with immobilised ligand | 100 |
| CN(c1nccc(-c2cnn3ncccc23)n1)C1CC1 | binding | 100 |
| O=C1CCc2cc(Nc3cc(OC4CCOCC4)c([N+](=O)[O-])cc3Cl)ccc2N1 | cell-free assay, competition with immobilised ligand | 98 |
| CCN1CCN(Cc2ccc(C(=O)Nc3ccc(C)c(Oc4ccc5c(c4)CC(=O)N5)c3)cc2C(F)(F)F)CC1 | binding, competition with immobilised ligand | 100 |
| O=C(NCc1ncc(C(F)(F)F)cc1Cl)c1ccc2c(c1)C1(CCS(=O)(=O)CC1)[C@H](C1CC1)N2S(=O)(=O)c1ccc(F)cc1 | cell-free assay, competition with immobilised ligand | 100 |
| C[C@@H]1CCN(c2nccc(-c3cnn4ncccc34)n2)C1 | binding | 100 |
